This is an account of results in ChEMBL document CHEMBL2074042, “beta-lactam antibiotics as substrates for OCTN2, an organic cation/carnitine transporter” (J Biol Chem, 2000).

A word on the IC50: it is the concentration needed to halve the response being measured.

Each structure is given as a SMILES string.

What all share (assay type): functional, cell-based
Data set [1] has as its target T1, OCTN2 (organic cation/carnitine transporter 2) (Homo sapiens, UniProt O76082).
T1 sequence (O76082 whole entry): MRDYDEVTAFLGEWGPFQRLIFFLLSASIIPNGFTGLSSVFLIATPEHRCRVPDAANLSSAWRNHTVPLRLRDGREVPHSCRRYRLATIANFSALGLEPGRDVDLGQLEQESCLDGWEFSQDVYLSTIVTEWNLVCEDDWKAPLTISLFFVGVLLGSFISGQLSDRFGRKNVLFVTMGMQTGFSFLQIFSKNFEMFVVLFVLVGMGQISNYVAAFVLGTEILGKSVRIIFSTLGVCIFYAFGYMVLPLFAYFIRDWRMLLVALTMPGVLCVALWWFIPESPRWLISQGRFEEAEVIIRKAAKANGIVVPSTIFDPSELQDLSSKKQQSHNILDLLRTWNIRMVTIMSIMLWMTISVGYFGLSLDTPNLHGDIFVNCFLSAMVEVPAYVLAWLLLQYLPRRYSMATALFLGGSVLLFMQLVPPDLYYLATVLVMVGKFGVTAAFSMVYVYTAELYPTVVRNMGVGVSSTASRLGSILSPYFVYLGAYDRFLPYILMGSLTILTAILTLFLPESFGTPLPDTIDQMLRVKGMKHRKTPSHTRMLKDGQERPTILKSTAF
Put plainly: (§1) TP_TRANSPORTER: inhibition of Carnitine uptake (Carnitine: 0.02 uM, Cefluprenam: 2500 uM) in OCTN2-expressing HeLa cells. The arrangement: scale not given: the % may be the effect or the level left. Particulars: probe carnitine (0.02 uM), read-out: Activity. The essentials:
(§2)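 HeLa cells expressed human or rat OCTN2 cDNA by vaccinia virus/T7 system. [3H]carnitine (20 nM) uptake for 30 min at room temperature in Na+-containing Hepes/Tris buffer, pH 7.5, with β-lactam at 2.5 mM. Lysate radioactivity counted. Endogenous activity from vector-only cells subtracted. Four measurements from two transfections.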

The target in data set [2] is T2, OCTN2 (organic cation/carnitine transporter 2) (Rattus norvegicus, UniProt O70594).
T2 sequence (O70594 whole entry): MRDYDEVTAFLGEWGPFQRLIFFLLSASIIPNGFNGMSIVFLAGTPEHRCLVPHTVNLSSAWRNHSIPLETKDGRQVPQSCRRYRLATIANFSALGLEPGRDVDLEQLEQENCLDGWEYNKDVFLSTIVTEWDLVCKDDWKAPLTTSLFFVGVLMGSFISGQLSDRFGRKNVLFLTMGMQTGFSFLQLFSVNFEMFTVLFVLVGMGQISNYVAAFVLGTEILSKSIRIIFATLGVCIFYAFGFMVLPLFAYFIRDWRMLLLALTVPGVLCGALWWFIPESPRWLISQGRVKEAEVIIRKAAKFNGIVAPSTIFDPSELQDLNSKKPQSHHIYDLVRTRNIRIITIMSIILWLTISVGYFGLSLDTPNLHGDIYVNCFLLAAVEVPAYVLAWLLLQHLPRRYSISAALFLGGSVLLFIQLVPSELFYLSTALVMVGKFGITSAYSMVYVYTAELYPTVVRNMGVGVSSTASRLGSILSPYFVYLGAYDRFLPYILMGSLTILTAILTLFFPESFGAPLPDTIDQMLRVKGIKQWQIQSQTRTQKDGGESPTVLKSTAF
Described as §1. More on the design: scale not given: the % may be the effect or the level left. Particulars: human, probe carnitine (0.02 uM), read-out: Activity. The essentials:
as §2

In data set [3] the target is T3, Solute carrier family 15 member 1 (Homo sapiens) (UniProt P46059).
T3 sequence (whole entry): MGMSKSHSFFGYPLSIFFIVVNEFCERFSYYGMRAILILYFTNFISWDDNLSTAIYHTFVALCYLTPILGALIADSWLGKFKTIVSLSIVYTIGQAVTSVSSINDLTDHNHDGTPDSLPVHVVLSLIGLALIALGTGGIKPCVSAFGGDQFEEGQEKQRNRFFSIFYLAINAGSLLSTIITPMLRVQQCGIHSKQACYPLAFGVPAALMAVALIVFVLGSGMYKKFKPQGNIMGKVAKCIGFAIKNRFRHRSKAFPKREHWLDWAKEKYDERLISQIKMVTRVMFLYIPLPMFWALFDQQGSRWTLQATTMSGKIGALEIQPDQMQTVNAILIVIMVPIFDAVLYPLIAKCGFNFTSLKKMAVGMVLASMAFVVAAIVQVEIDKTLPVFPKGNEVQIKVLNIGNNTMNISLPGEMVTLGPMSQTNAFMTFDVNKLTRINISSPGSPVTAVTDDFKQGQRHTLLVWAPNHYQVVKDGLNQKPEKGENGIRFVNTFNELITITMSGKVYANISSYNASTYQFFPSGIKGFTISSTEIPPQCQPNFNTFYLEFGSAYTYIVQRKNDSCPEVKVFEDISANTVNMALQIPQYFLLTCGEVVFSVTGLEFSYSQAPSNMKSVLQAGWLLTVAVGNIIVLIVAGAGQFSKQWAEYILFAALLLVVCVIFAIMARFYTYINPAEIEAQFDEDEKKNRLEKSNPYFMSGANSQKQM
As to the kind of experiment: TP_TRANSPORTER: inhibition of Gly-Sar uptake (Gly-Sar: 50 uM, Cefluprenam: 2500uM) in PEPT1-expressing HeLa cells. The method, boiled down:
(§3)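 HeLa cells expressing human PEPT1 cDNA. [14C]glycylsarcosine (50 μM) uptake for 5 min in Mes/Tris buffer, pH 6.0, giving an H+ gradient, with test compound at 2.5 mM. Vector-transfected uptake subtracted. Percent of control, n=3, mean ± S.E.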

Data set [4] addresses T4, Solute carrier family 15 member 2 (Rattus norvegicus) (UniProt Q63424).
T4 sequence (whole entry): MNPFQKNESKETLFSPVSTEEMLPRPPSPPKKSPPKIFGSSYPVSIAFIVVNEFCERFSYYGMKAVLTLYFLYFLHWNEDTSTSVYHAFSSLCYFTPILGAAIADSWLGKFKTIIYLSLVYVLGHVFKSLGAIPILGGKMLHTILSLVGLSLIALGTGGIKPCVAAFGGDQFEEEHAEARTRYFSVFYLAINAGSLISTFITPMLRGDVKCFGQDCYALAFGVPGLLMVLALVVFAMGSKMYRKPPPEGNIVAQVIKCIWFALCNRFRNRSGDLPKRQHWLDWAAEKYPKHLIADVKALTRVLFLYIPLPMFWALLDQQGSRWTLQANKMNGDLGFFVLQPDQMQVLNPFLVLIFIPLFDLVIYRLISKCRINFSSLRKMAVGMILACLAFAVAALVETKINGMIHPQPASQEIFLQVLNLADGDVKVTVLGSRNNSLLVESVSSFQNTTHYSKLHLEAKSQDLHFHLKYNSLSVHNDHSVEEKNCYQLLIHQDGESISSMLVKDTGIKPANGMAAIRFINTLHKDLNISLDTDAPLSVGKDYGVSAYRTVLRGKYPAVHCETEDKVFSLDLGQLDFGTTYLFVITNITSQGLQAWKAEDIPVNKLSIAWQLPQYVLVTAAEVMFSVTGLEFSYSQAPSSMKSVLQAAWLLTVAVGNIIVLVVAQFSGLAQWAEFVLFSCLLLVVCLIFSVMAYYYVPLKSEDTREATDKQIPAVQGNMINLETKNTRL
As to the kind of experiment: TP_TRANSPORTER: inhibition of Gly-Sar uptake (Gly-Sar: 25 uM, Cefluprenam: 2500uM) in PEPT2-expressing HeLa cells. The essentials:
(§4)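 HeLa cells expressing rat PEPT2 cDNA. [14C]glycylsarcosine (25 μM) uptake for 5 min under an inward H+ gradient in Mes/Tris buffer, pH 6.0, with test compound at 2.5 mM. Vector-cell uptake subtracted. Results as percent of control, three independent measurements, mean ± S.E.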

Data set [5] has as its target T3, Solute carrier family 15 member 1 (Homo sapiens). As to the kind of experiment: TP_TRANSPORTER: inhibition of Gly-Sar uptake (Gly-Sar: 50 uM, Cefoselis: 2500uM) in PEPT1-expressing HeLa cells. More on the design: scale not given: the % may be the effect or the level left. The essentials:
as §3

Data set [6] has as its target T4, Solute carrier family 15 member 2 (Rattus norvegicus). Put plainly: TP_TRANSPORTER: inhibition of Gly-Sar uptake (Gly-Sar: 25 uM, Cefoselis: 2500uM) in PEPT2-expressing HeLa cells. More on the design: scale not given: the % may be the effect or the level left. The method, boiled down:
as §4

Data set [7] addresses T5, Organic cation/carnitine transporter 2 (Homo sapiens, UniProt O76082).
T5 sequence (O76082 whole entry): T1 sequence (O76082 whole entry)
Put plainly: TP_TRANSPORTER: inhibition of Carnitine uptake (Carnitine: 0.02 uM) in OCTN2-expressing HeLa cells.

Data set [8] deals with T2, OCTN2 (organic cation/carnitine transporter 2). As to the kind of experiment: TP_TRANSPORTER: inhibition of Carnitine uptake (Carnitine: 0.02 uM, Cefoselis: 2500 uM) in OCTN2-expressing HeLa cells. More on the design: scale not given: the % may be the effect or the level left. Particulars: human, probe carnitine (0.02 uM), read-out: Activity. The essentials: as §2
Data set [9] concerns the target T6, Organic cation/carnitine transporter 2 (Rattus norvegicus, UniProt O70594).
T6 sequence (O70594 whole entry): T2 sequence (O70594 whole entry)
Put plainly: (§5) TP_TRANSPORTER: inhibition of Carnitine uptake (Carnitine: 0.02 uM, Ceftazidime: 2500 uM) in OCTN2-expressing HeLa cells. Particulars: human.

Data set [10] has as its target T5, Organic cation/carnitine transporter 2. The description is as §5.
The target of data set [11] is T3, Solute carrier family 15 member 1 (Homo sapiens). As to the kind of experiment: TP_TRANSPORTER: inhibition of Gly-Sar uptake (Gly-Sar: 50 uM, Ceftazidime: 2500uM) in PEPT1-expressing HeLa cells. The essentials:
(§6)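 HeLa cells were transfected with human PEPT1 or rat PEPT2 cDNA. [14C]glycylsarcosine uptake (50 μM for PEPT1, 25 μM for PEPT2) ran 5 min at room temperature, inward H+ gradient, 25 mM Mes/Tris pH 6.0 buffer, antibiotic 2.5 mM. Vector-cell uptake was subtracted and lysates were scintillation-counted. Mean ± S.E., three measurements.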

Data set [12] deals with T4, Solute carrier family 15 member 2 (Rattus norvegicus). Put plainly: TP_TRANSPORTER: inhibition of Gly-Sar uptake (Gly-Sar: 25 uM, Ceftazidime: 2500uM) in PEPT2-expressing HeLa cells. The method, boiled down: as §6
Data set [13] concerns the target T5, Organic cation/carnitine transporter 2. Put plainly: TP_TRANSPORTER: inhibition of Carnitine uptake (Carnitine: 0.02 uM, Cephalexin: 2500 uM) in OCTN2-expressing HeLa cells.
Data set [14] concerns the target T3, Solute carrier family 15 member 1 (Homo sapiens). Put plainly: TP_TRANSPORTER: inhibition of Gly-Sar uptake (Gly-Sar: 50 uM, CER: 2500uM) in PEPT1-expressing HeLa cells. The method, boiled down: as §3
For data set [15], the target named is T5, Organic cation/carnitine transporter 2. As to the kind of experiment: TP_TRANSPORTER: uptake in OCTN2-expressing HeLa cells. The method, boiled down: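 hOCTN2 or vector-transfected HeLa cells incubated with 1 mM cephaloridine for 1 h at 37 °C in NaCl or N-methyl-D-glucamine chloride (Na+-free) medium. Cells lysed in water and lysate centrifuged. Supernatant cephaloridine quantified by C18 HPLC with UV at 254 nm against a standard curve, expressed per 10^6 cells.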

For data set [16] the target is unchanged. Put plainly: TP_TRANSPORTER: inhibition of Carnitine uptake (Carnitine: 0.02 uM, Cephradine: 2500 uM) in OCTN2-expressing HeLa cells.

On to `CC[N+](C)(C/C=C/C1=C(C(=O)[O-])N2C(=O)[C@@H](NC(=O)/C(=N\OCF)c3nsc(N)n3)[C@H]2SC1)CC(N)=O` (stereo partly specified) [CEFLUPRENAM], for which the activity at 2500 µM in [1] stood at 74%; in [2], 76%. In addition, the Activity result in [3] and in [4] was “is not an inhibitor [-]” each time.

In the case of `CO/N=C(\C(=O)N[C@@H]1C(=O)N2C(C(=O)[O-])=C(C[n+]3ccc(N)n3CCO)CS[C@H]12)c1csc(N)n1` [CEFOSELIS], the Activity in data set [5] was 76%; in [6] it was 83%. For the same compound, half-maximal inhibition in [7] (IC50) was put at 6.4 mM. Moreover, the activity at 2500 µM in [8] was determined as 71%.

Take `CC(C)(O/N=C(\C(=O)N[C@@H]1C(=O)N2C(C(=O)[O-])=C(C[n+]3ccccc3)CS[C@H]12)c1csc(N)n1)C(=O)O` [CEFTAZIDIME]: the Activity entry in data set [9], in data set [10], in [11] and in [12] was “is not an inhibitor [-]” throughout.

Regarding `CC1=C(C(=O)O)N2C(=O)[C@@H](NC(=O)[C@H](N)c3ccccc3)[C@H]2SC1` [CEPHALEXIN ANHYDROUS], the Activity result in data set [13] is “is not an inhibitor [-]”.

For the compound `O=C(Cc1cccs1)N[C@@H]1C(=O)N2C(C(=O)[O-])=C(C[n+]3ccccc3)CS[C@H]12` [CEPHALORIDINE], the Activity entry in data set [14] is “is not an inhibitor [-]”; in data set [15], “substrate [+]”.

In the case of `CC1=C(C(=O)O)N2C(=O)[C@@H](NC(=O)[C@H](N)C3=CCC=CC3)[C@H]2SC1` [CEPHRADINE], the Activity result in data set [16] is “is not an inhibitor [-]”.
